ChEMBL document CHEMBL3822438, “Chlorin p6-Based Water-Soluble Amino Acid Derivatives as Potent Photosensitizers for Photodynamic Therapy” (J Med Chem, 2016)
≈ marks a conversion by molar mass, not a printed value. Calls of active or inactive are those of the source. The calls are words filed in the database; no cut-off is given here.

How the values were obtained:
[1] = Aqueous solubility of the compound in PBS buffer at pH 7.4; type: physicochemical
[2] = Dark toxicity in mouse B16F10 cells assessed as cell viability after 48 hrs by cell counting kit-8 based spectrophotometric analysis; set-up: species or system B16-F10; conditions: mouse, B16F10 cells
Method in brief: (§1)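 CCK-8 dark toxicity. 5×10^3 cells seeded in 10% FBS medium (A375 in DMEM, B16-F10 in RPMI 1640). Exposed to graded compound concentrations for 48 h at 37 °C, kept in the dark. Fresh medium and CCK-8 added for 1.5 h, then absorbance read at 450 nm to give IC50. Ratio is dark IC50 over IC50 under light.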

[3] = Phototoxicity in mouse B16F10 cells assessed as cell viability after 24 hrs followed by irradiation with diode laser at 10 J/cm'2 measured after 24 hrs by cell counting kit-8 based spectrophotometric analysis; type: functional, B16-F10; conditions: Mus musculus, B16-F10, light or radiation study, 24 h
Method in brief: (§2)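 Phototoxicity by CCK-8. Cells loaded with a range of compound concentrations for 24 h at 37 °C, irradiated with a 678 nm diode laser at 10 J/cm², then incubated a further 24 h. Viability read as absorbance at 450 nm after 1.5 h with CCK-8.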

[4] = Ratio of IC50 for dark toxicity to IC50 for phototoxicity in mouse B16F10 cells by cell counting kit-8 based spectrophotometric analysis; set-up: species or system B16-F10; conditions: B16F10 cells, read-out: Ratio IC50; method in brief: as §1
[5] = Dark toxicity in human A375 cells assessed as cell viability after 48 hrs by cell counting kit-8 based spectrophotometric analysis; set-up: species or system A-375; conditions: human, A375 cells; method in brief: as §1
[6] = test system: A-375; experiment: Phototoxicity in human A375 cells assessed as cell viability after 24 hrs followed by irradiation with diode laser at 10 J/cm'2 measured after 24 hrs by cell counting kit-8 based spectrophotometric analysis; type: functional; conditions: Homo sapiens, A-375, light or radiation study, 24 h; method in brief: as §2
[7] = Ratio of IC50 for dark toxicity to IC50 for phototoxicity in human A375 cells; type: cell-based, A-375; conditions: A375 cells, read-out: Ratio IC50; method in brief: as §1
[8] = test system: B16-F10; experiment: Antitumor activity against B16F10 cells implanted in C57BL/6 mouse assessed as tumor growth inhibition at 2 mg/kg, iv administered for 2 hrs followed by irradiation with laser at 150 J/cm'2 for 10 mins; type: functional, organism-based
Method in brief: (§3)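 B16-F10 cells (2×10^4) inoculated subcutaneously into the right thigh of male C57BL/6 mice aged 6-8 weeks. Mice with tumours 6-8 mm in diameter were used, 5 per group. Irradiation at 678 nm diode laser, 250 mW/cm² for 10 min, 2 h after i.v. dosing. Tumour volume measured by caliper as (W²×L)/2. Survival recorded daily and analysed by Kaplan-Meier with log-rank test.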

[9] = test system: B16-F10; experiment: Antitumor activity against B16F10 cells implanted in C57BL/6 mouse assessed as survival time at 2 mg/kg, iv administered for 2 hrs followed by irradiation with laser at 150 J/cm'2 for 10 mins (reference value: 13 days); type: functional, organism-based; method in brief: as §3
[10] = test system: B16-F10; experiment: Phototoxicity in mouse B16F10 cells assessed as reduction in cell surviving fraction by irradiation with diode laser at 10 J/cm'2 after 24 hrs by cell counting kit-8 based spectrophotometric analysis; type: functional
Method in brief: (§4)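 Survival fraction after PDT. Cells held 24 h at 2 µM or 0.2 µM, irradiated at 678 nm with 10 J/cm², then cultured another 24 h. Viability measured by CCK-8 at 450 nm.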

[11] = test system: A-375; experiment: Phototoxicity in human A375 cells assessed as reduction in cell surviving fraction by irradiation with diode laser at 10 J/cm'2 after 24 hrs by cell counting kit-8 based spectrophotometric analysis; type: functional; method in brief: as §4
[12] = Dark toxicity in mouse B16F10 cells assessed as reduction in cell surviving fraction at 50 to 300 uM after 48 hrs by cell counting kit-8 based spectrophotometric analysis; conditions: b16-f10, 48 h
Method in brief: (§5)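 Survival fraction measured in the dark by CCK-8 after 48 h exposure at 37 °C to 300 µM or 50 µM. Cells were in 10% FBS medium (A375 in DMEM, B16-F10 in RPMI 1640). Viability read as absorbance at 450 nm after 1.5 h with CCK-8.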

[13] = test system: A-375; experiment: Dark toxicity in human A375 cells assessed as reduction in cell surviving fraction at 50 to 300 uM after 48 hrs by cell counting kit-8 based spectrophotometric analysis; conditions: a-375, 48 h; method in brief: as §5
[14] = test system: B16-F10; experiment: Phototoxicity in mouse B16F10 cells assessed as reduction in cell surviving fraction by irradiation with diode laser at 10 J/cm'2 at 5 uM after 24 hrs by cell counting kit-8 based spectrophotometric analysis; type: functional
Method in brief: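 B16-F10 cells exposed to 5 µM for 24 h, then given varying 678 nm laser light doses. After a further 24 h, survival fraction was read by CCK-8 absorbance at 450 nm.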

[15] = Dark toxicity in mouse B16F10 cells assessed as cell viability after 48 hrs by MTT assay; type: cell-based, B16-F10; conditions: mouse, B16F10 cells
Method in brief: (§6)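 B16-F10 cells in RPMI 1640 with 10% FBS. Dark arm: compound for 48 h. Light arm: compound for 24 h, then 678 nm diode laser at 10 J/cm², then a further 24 h. Read-out by MTT for 4 h, formazan dissolved in DMSO, absorbance at 490 nm. Ratio is dark IC50 over light IC50.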

[16] = (§7) Phototoxicity in mouse B16F10 cells assessed as cell viability after 24 hrs followed by irradiation with diode laser at 10 J/cm'2 measured after 24 hrs by MTT assay; type: functional, cell-based, B16-F10; conditions: Mus musculus, B16-F10, light or radiation study, 24 h; method in brief: as §6
[17] = test system: B16-F10; experiment: as §7; type: functional, cell-based; method in brief: as §6
[18] = Ratio of IC50 for dark toxicity to IC50 for phototoxicity in mouse B16F10 cells by MTT assay; type: cell-based, B16-F10; conditions: B16F10 cells, read-out: Ratio IC50; method in brief: as §6
[19] = Drug uptake in lysosomes of mouse B16F10 cells at 10 uM incubated in dark for 24 hrs by lyso tracker green dye based confocal microscopy; type: ADME, cell-based, Lysosome; conditions: b16-f10, 24 h
[20] = Drug uptake in mitochondria of mouse B16F10 cells at 10 uM incubated in dark for 24 hrs by mito tracker green FM dye based confocal microscopy; type: ADME; conditions: b16-f10, 24 h
[21] = Drug uptake in golgi apparatus of mouse B16F10 cells at 10 uM incubated in dark for 24 hrs by golgi tracker green dye based confocal microscopy; type: ADME, cell-based; conditions: b16-f10, 24 h
[22] = Drug uptake in endoplasmic reticulum of mouse B16F10 cells at 10 uM incubated in dark for 24 hrs by ER tracker green dye based confocal microscopy; type: ADME, cell-based; conditions: b16-f10, 24 h
[23] = Drug uptake in nucleus of mouse B16F10 cells at 10 uM incubated in dark for 24 hrs by confocal microscopy; type: ADME, cell-based; conditions: b16-f10, 24 h
[24] = test system: B16-F10; experiment: Induction of apoptosis in mouse B16F10 cells assessed as early apoptotic cells at 2 uM after 24 hrs followed by irradiation with diode laser at 10 J/cm'2 by alexa fluor 488 annexin V/PI double staining based flow cytometry (reference value: 0.08%); type: functional
[25] = test system: B16-F10; experiment: Induction of apoptosis in mouse B16F10 cells assessed as necrotic/late apoptotic cells at 2 uM after 24 hrs followed by irradiation with diode laser at 10 J/cm'2 by alexa fluor 488 annexin V/PI double staining based flow cytometry (reference value: 1.94%); type: functional
[26] = test system: B16-F10; experiment: Induction of apoptosis in mouse B16F10 cells assessed as early apoptotic cells at 5 uM after 24 hrs followed by irradiation with diode laser at 10 J/cm'2 by alexa fluor 488 annexin V/PI double staining based flow cytometry (reference value: 0.08%); type: functional
[27] = test system: B16-F10; experiment: Induction of apoptosis in mouse B16F10 cells assessed as necrotic/late apoptotic cells at 5 uM after 24 hrs followed by irradiation with diode laser at 10 J/cm'2 by alexa fluor 488 annexin V/PI double staining based flow cytometry (reference value: 1.94%); type: functional
[28] = test system: B16-F10; experiment: Induction of apoptosis in mouse B16F10 cells assessed as necrotic/late apoptotic cells after 24 hrs followed by irradiation with diode laser at 10 J/cm'2 by alexa fluor 488 annexin V/PI double staining based flow cytometry; type: functional, cell-based
[29] = test system: B16-F10; experiment: Antitumor activity against B16F10 cells implanted in C57BL/6 mouse assessed as tumor growth inhibition at 1 mg/kg, iv administered for 2 hrs followed by irradiation with laser at 150 J/cm'2 for 10 mins; type: functional, organism-based; method in brief: as §3
[30] = Antitumor activity against B16F10 cells implanted in C57BL/6 mouse assessed as survival time at 1 mg/kg, iv administered for 2 hrs followed by irradiation with laser at 150 J/cm'2 for 10 mins (reference value: 13 days); type: functional, B16-F10
[31] = Ratio of IC50 for test compound to IC50 for verteporfin for dark toxicity in mouse B16F10 cells by cell counting kit-8 based spectrophotometric analysis; set-up: species or system B16-F10; conditions: read-out: Ratio IC50
[32] = Ratio of IC50 for test compound to IC50 for verteporfin for dark toxicity in human A375 cells by cell counting kit-8 based spectrophotometric analysis; set-up: species or system A-375; conditions: read-out: Ratio IC50
[33] = Ratio of IC50 for dark toxicity to IC50 for phototoxicity in human A375 cells by CCK-8 assay

`C=Cc1c(C)c2cc3nc(c(C(=O)OC)c4[nH]c(cc5nc(cc1[nH]2)C(C)=C5CC)c(C)c4C(=O)OC)[C@@H](CCC(=O)O)[C@@H]3C` showed a solubility [1] of less than 1.6 µM, an IC50 at 48 h [2] of 15700 nM and an IC50 [3] of 300 nM. It also gave a selectivity ratio [4] of 52.2, an IC50 at 48 h [5] of 31300 nM and an IC50 [6] of 520 nM. The selectivity ratio [7] was 60.2.
Work on `CCC1=C(C)c2cc3[nH]c(cc4nc(c(C(=O)OC)c5[nH]c(cc1n2)c(C)c5C(=O)OC)C(CCC(=O)N[C@@H](CC(=O)O)C(=O)O)=C4C)[C@@]1(C)C3=CC=C(C(=O)OC)[C@H]1C(=O)OC` yielded an IC50 at 48 h [2] of 271000 nM, an IC50 [3] of 2290 nM and a selectivity ratio [4] of 118. It also gave an IC50 at 48 h [5] greater than 300000 nM, an IC50 [6] of 3020 nM and a selectivity ratio [7] greater than 99.3.
For VERTEPORFIN, the TGI [8] was “Active” and the MST [9] was 18 days.
`C=Cc1c(C)c2cc3nc(c(C(=O)OC)c4[nH]c(cc5nc(cc1[nH]2)C(C)=C5CC)c(C)c4C(=O)OC)[C@@H](CCC(=O)N[C@@H](CC(=O)O)C(=O)O)[C@@H]3C` gave a solubility [1] of 41.7 µM (≈ 30.3 µg/mL), an IC50 at 48 h [2] greater than 300000 nM and an IC50 [3] of 680 nM. For the same compound, the selectivity ratio [4] was greater than 441, the IC50 at 48 h [5] was greater than 300000 nM and the IC50 [6] was 980 nM. The selectivity ratio [7] was greater than 306, the Activity [10] was “Dose-dependent effect” and the Activity [11] was “Dose-dependent effect”. For the same compound, the Activity [12] was “Non-toxic”, the Activity [13] was “Non-toxic” and the Activity [14] was “Active”. The IC50 at 48 h [15] was greater than 300000 nM, the IC50 [16] was 750 nM and the Activity [17] was “Dose-dependent effect”. The selectivity ratio [18] was greater than 400, the Drug uptake [19] was “Active” and the Drug uptake [20] was “Active”. The Drug uptake [21] was “Active”, the Drug uptake [22] was “Active” and the Drug uptake [23] was “Not Active”. It also gave an Activity [24] of 0.3%, an Activity [25] of 68.23% and an Activity [26] of 5.61%. For the same compound, the Activity [27] was 82.05%, the Activity [28] was “Dose-dependent effect” and the TGI [29] was “Active”. It also gave an MST [30] of 21 days, a selectivity ratio [31] greater than 8.3 and a selectivity ratio [32] greater than 8.3. The selectivity ratio [33] was greater than 306.
